Experiments:
Mus musculus [1] = experiment: In vivo antinociceptive activity using mouse tail flick test, subcutaneous administration; format: functional
Mus musculus [2] = experiment: Phenyl-p-benzoquinone-induced abdominal constriction after subcutaneous administration in mouse (in vivo); format: functional, Abdomen
Method in brief: (§1)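 Mice given test agent subcutaneously, with 10 animals per dose, then challenged with phenyl-p-benzoquinone. Abdominal constrictions counted over an 8-min observation period. Percentage inhibition calculated as 1 − (T/C) × 100, with T the treated-group mean and C the control-group mean count.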

Mus musculus [3] = experiment: In vivo antinociceptive activity in mouse tail flick test following p.o. administration.; format: functional
Mus musculus [4] = experiment: Concentration required for 50% inhibition of abdominal constrictions by phenyl-p-benzoquinone-induced abdominal constriction given sc in mouse.; format: functional, Abdomen; method in brief: as §1
[5] = biological target: Kappa-type opioid receptor (Cavia porcellus, UniProt P41144); experiment: Displacement of [3H]-BRL 52537 from opioid receptor kappa site in guinea pig
Sequence of Kappa-type opioid receptor (P41144 whole entry): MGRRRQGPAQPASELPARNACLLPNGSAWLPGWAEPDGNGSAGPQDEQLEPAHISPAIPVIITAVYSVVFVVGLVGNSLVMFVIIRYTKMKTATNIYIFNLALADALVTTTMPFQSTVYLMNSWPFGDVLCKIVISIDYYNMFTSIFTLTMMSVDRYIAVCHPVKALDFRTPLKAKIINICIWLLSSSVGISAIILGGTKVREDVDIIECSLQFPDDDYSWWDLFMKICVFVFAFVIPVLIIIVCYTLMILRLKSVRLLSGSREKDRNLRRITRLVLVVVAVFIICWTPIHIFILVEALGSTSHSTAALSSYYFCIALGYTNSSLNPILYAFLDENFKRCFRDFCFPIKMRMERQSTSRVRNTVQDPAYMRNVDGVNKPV

Mu-type opioid receptor = Mu-type opioid receptor (Cavia porcellus, UniProt P97266); experiment: Affinity for opioid receptor mu sites
Sequence of Mu-type opioid receptor (P97266 whole entry): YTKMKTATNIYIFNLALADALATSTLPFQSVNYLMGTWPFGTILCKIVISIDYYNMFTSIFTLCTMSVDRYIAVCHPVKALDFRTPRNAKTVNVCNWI

[6] = Mus musculus, Tail, sc, read-out: ED50
[7] = Mus musculus, Abdomen, sc, read-out: ED50
[8] = Mus musculus, Tail, po, read-out: ED50

SMILES | ED50 (Mus musculus [1]; [6]) | ED50 (Mus musculus [3]; [8]) | Ki [5] | Ki (Mu-type opioid receptor) | also measured
CN(CC1CC1)CC1c2ccccc2CCN1C(=O)Cc1ccc(Cl)c(Cl)c1 (racemic) | 3.39 µmol/kg | – | – | – | –
O=C(Cc1ccc(Cl)c(Cl)c1)N1CCc2ccccc2C1CN1CCCCCC1 (stereo not drawn) | 0.267 µmol/kg | – | – | – | ED50 (Mus musculus [2]; [7]): 0.083 µmol/kg
CN(C)CC1c2ccccc2CCN1C(=O)Cc1ccc(Cl)c(Cl)c1.Cl (racemic) | 0.099 µmol/kg | 2.88 µmol/kg | – | – | ED50 (Mus musculus [4]): 0.127 µM/kg
O=C(Cc1ccc(Br)cc1)N1CCc2ccccc2C1CN1CCCC1 (racemic) | 0.07 µmol/kg | – | – | – | –
O=C(Cc1ccc(Cl)c(Cl)c1)N1CCc2ccccc2C1CN1CCCCCCC1 (racemic) | > 22 µmol/kg | – | – | – | –
C=CCN(C)CC1c2ccccc2CCN1C(=O)Cc1ccc(Cl)c(Cl)c1 (racemic) | 0.521 µmol/kg | 6.88 µmol/kg | – | – | –
O=C(Cc1ccc(Cl)c(Cl)c1)N1CCCC[C@H]1CN1CCCC1 | 0.135 µmol/kg | 2.49 µmol/kg | 0.31 nM | – | ED50 (Mus musculus [2]; [7]): 0.056 µmol/kg
O=C(Cc1ccc(Cl)c(Cl)c1)N1CCc2[nH]c3ccccc3c2C1CN1CCCC1 (stereo not drawn) | > 20 µmol/kg | – | 100 nM | > 1000 nM | –
O=C(Cc1ccc(Cl)c(Cl)c1)N1c2ccccc2CCC1CN1CCCC1 (stereo not drawn) | > 20 µmol/kg | – | – | – | –
O=C(Cc1ccc(Cl)c(Cl)c1)N1Cc2ccccc2CC1CN1CCCC1 (stereo not drawn) | 8.23 µmol/kg | – | – | – | –
O=C(Cc1ccccc1[N+](=O)[O-])N1CCc2ccccc2C1CN1CCCC1 (racemic) | > 21 µmol/kg | – | – | – | –
CCN(CC)CC1c2ccccc2CCN1C(=O)Cc1ccc(Cl)c(Cl)c1 (racemic) | 0.264 µmol/kg | 3.37 µmol/kg | – | – | –
O=C(Cc1ccc(C(F)(F)F)cc1)N1CCc2sccc2C1CN1CCCCC1 (stereo not drawn) | 0.125 µmol/kg | 4.65 µmol/kg | 0.6 nM | 420 nM | ED50 (Mus musculus [2]; [7]): 0.024 µmol/kg
O=C(Cc1ccc(C(F)(F)F)cc1)N1CCCC[C@H]1CN1CCCC1 | 0.0373 µmol/kg | 3.29 µmol/kg | 0.64 nM | 2340 nM | ED50 (Mus musculus [2]; [7]): 0.099 µmol/kg
O=C(Cc1ccc(Cl)c(Cl)c1)N1CCc2ccsc2C1CN1CCCC1 (stereo not drawn) | 0.073 µmol/kg | 1.59 µmol/kg | 0.46 nM | 47 nM | –
O=C(Cc1ccc(Cl)c(Cl)c1)N1CCc2ccccc2C1CN1CCC1 (stereo not drawn) | 23.2 µmol/kg | – | – | – | –

SMILES | ED50 (Mus musculus [1]; [6]) | ED50 (Mus musculus [3]; [8]) | Ki [5] | Ki (Mu-type opioid receptor) | also measured
O=C(Cc1ccc(Cl)c(Cl)c1)N1CCc2sccc2C1CN1CCCCC1 (stereo not drawn) | 0.096 µmol/kg | 2.75 µmol/kg | 0.47 nM | 445 nM | ED50 (Mus musculus [2]; [7]): 0.024 µmol/kg
CCCN(CCC)CC1c2ccccc2CCN1C(=O)Cc1ccc(Cl)c(Cl)c1 (racemic) | > 23 µmol/kg | – | – | – | –
O=C(Cc1ccc([N+](=O)[O-])cc1)N1CCc2ccccc2C1CN1CCCC1 (racemic) | 0.038 µmol/kg | 0.409 µmol/kg | – | – | –
O=C(Cc1ccc(C(F)(F)F)cc1)N1CCc2ccccc2[C@H]1CN1CCCC1 (stereo in doubt; 30) | – | 0.25 µmol/kg | 0.24 nM | 10.7 nM | ED50 (Mus musculus [1]): 0.032 µM/kg; ED50 (Mus musculus [4]; [7]): 0.015 µmol/kg
CN1CC[C@]23c4c5ccc(O)c4O[C@H]2[C@@H](O)C=C[C@H]3[C@H]1C5 [MORPHINE] | – | 32.6 µmol/kg | – | – | –
O=C(Cc1ccc(Cl)c(Cl)c1)N1CCc2ccccc2C1CN1CCCC1 (stereo not drawn) | 0.036 µmol/kg | 0.626 µmol/kg | – | – | ED50 (Mus musculus [2]; [7]): 0.025 µmol/kg
CNCC1c2ccccc2CCN1C(=O)Cc1ccc(Cl)c(Cl)c1 (racemic) | > 28 µmol/kg | – | – | – | –
O=C(Cc1ccc(Cl)c(Cl)c1)N1CCc2c([nH]c3ccccc23)C1CN1CCCC1 (stereo not drawn) | > 20 µmol/kg | – | > 100 nM | > 1000 nM | –
O=C(Cc1ccc(C(F)(F)F)cc1)N1CCc2ccccc2C1CN1CCCC1 (racemic) | 0.074 µmol/kg | 0.467 µmol/kg | – | – | ED50 (Mus musculus [4]; [7]): 0.027 µmol/kg
O=C(Cc1ccc(Cl)c(Cl)c1)N1CCc2ccccc2C1CN1CCCC1.O=C(O)C(O)C(O)C(=O)O (stereo not drawn) | – | – | – | – | ED50 (Mus musculus [3]): 0.544 µM/kg; ED50 (Mus musculus [1]): 0.02 µM/kg; ED50 (Mus musculus [2]): 0.017 µM/kg
O=C(Cc1ccc(Cl)c(Cl)c1)N1CCc2sccc2C1CN1CCCC1 (stereo not drawn) | 0.018 µmol/kg | 0.945 µmol/kg | 0.22 nM | 47.2 nM | –
O=C(Cc1ccc(Cl)c(Cl)c1)N1CCc2ccccc2C1CN1CCCCC1 (racemic) | 0.359 µmol/kg | 5.16 µmol/kg | – | – | ED50 (Mus musculus [2]; [7]): 0.101 µmol/kg
CCO.CN(C)CC1c2ccccc2CCN1C(=O)Cc1ccc(Cl)c(Cl)c1.O=C(O)C(O)C(O)C(=O)O (single isomer, unassigned; (-)) | – | – | 0.51 nM | 293 nM | ED50 (Mus musculus [3]): 2.199 µM/kg; ED50 (Mus musculus [1]): 0.075 µM/kg; ED50 (Mus musculus [4]): 0.042 µM/kg
O=C(Cc1cccc([N+](=O)[O-])c1)N1CCc2ccccc2C1CN1CCCC1 (racemic) | 0.105 µmol/kg | 5.26 µmol/kg | – | – | –
O=C(Cc1ccc(C(F)(F)F)cc1)N1CCc2ccccc2C1CN1CCCCC1 (single isomer, unassigned; (-)) | 0.168 µmol/kg | 3.84 µmol/kg | 0.62 nM | 231 nM | ED50 (Mus musculus [4]; [7]): 0.06 µmol/kg
